From ChEMBL document CHEMBL4024711, “Design, synthesis and biological evaluation of novel nitric oxide-donating protoberberine derivatives as antitumor agents” (Eur J Med Chem, 2017)
The source made the active and inactive calls. No cut-off for these calls is given here.

What was measured:
HepG2 = test: Cytotoxicity against human HepG2 cells after 72 hrs by MTT assay; format: functional, cell-based; conditions: HepG2, 72 h
Method in brief: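 MTT assay. Cells were plated and grown 24 h at 37 °C, 5% CO2, then exposed to compound in medium with 0.1% DMSO for 72 h. MTT (5 mg/mL in PBS) was added for 4 h and absorbance read at 490 nm. IC50 was taken from dose-response curves; at least three independent experiments.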

[1] = Induction of NO release assessed as nitrite formation in PBS at 100 uM up to 300 mins by Griess assay
Method in brief: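 Compound at 100 μM was incubated at 37 °C in PBS, pH 7.4, containing 2% DMSO and 5.0 mM L-cysteine, in acellular or HepG2 cell lysates, and sampled over time. Samples were mixed with Griess reagent at 37 °C for 15 min and read at 540 nm. Nitrite was quantified against a sodium nitrite standard curve, in triplicate.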

Row | Compound | IC50 (HepG2) | Activity [1]
1 | COc1ccc2c(Br)c3[n+](cc2c1OCCCCCCCCO[N+](=O)[O-])CCc1cc2c(cc1-3)OCO2 | 4.14 µM | Active
2 | COc1ccc2cc3[n+](cc2c1OCCCCCCO[N+](=O)[O-])CCc1cc2c(cc1-3)OCO2 | 8.51 µM | –
3 | COc1ccc2cc3[n+](cc2c1OCCCCCO[N+](=O)[O-])CCc1cc2c(cc1-3)OCO2 | 12.4 µM | –
4 | COc1cc2c(cc1OC)-c1c(Br)c3ccc(OC)c(OCCCCCCCCCCCCO[N+](=O)[O-])c3c[n+]1CC2 | 1.98 µM | –
5 | COc1ccc2cc3[n+](cc2c1OCCCCO[N+](=O)[O-])CCc1cc2c(cc1-3)OCO2 | 18.4 µM | Active
